Results from ChEMBL document CHEMBL1128352, “Substituted (1,2-diarylethyl)amide acyl-CoA:cholesterol acyltransferase inhibitors: effect of polar groups on in vitro and in vivo activity” (J Med Chem, 1995).

Key:
[1] = system: Cricetinae gen. sp.; experiment: In vivo dose effecting the cholesteryl esters in cholesterol-fed hamsters at a dose of 50(mpk); format: functional
[2] = system: Cricetinae gen. sp.; experiment: In vivo effect on cholesteryl esters in cholesterol-fed hamsters at a dose of 50(mpk); format: functional
Outline: (§1)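 Male golden Syrian hamsters (100–125 g) were fed a high-cholesterol diet for 7 days. Compound was given by oral gavage in 0.2 mL corn oil/day. Liver lipids were Folch-extracted and hepatic cholesteryl ester measured by HPLC. Results are given as percent change versus cholesterol-fed controls dosed with vehicle alone.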

[3] = system: Cricetinae gen. sp.; experiment: In vivo effect on serum cholesterol level of cholesterol-fed hamsters at a dose of 50(mpk); format: functional
[4] = target: T1, Sterol O-acyltransferase 1 (Rattus norvegicus, UniProt O70536); experiment: In vitro inhibition of acyl coenzyme A:cholesterol acyltransferase 1, rat liver microsomal assay
T1 sequence (O70536 whole entry): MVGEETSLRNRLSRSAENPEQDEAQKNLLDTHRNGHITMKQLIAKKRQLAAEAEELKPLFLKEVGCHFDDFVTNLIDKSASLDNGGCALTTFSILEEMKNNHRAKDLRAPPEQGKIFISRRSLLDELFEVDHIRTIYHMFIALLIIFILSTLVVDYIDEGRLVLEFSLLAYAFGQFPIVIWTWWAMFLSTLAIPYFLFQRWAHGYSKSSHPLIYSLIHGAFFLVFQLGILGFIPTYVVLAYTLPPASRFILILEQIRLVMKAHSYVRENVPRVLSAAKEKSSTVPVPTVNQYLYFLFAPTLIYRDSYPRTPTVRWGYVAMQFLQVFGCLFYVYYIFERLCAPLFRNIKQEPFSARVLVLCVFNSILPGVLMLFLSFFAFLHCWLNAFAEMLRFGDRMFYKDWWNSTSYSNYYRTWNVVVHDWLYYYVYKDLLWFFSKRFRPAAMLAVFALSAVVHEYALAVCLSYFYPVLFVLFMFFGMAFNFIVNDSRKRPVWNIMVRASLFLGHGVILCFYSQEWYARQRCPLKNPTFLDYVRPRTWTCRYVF
Outline: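 Compound added from DMSO stock and preincubated 15 min at 37 °C. [³H]oleoyl-CoA (10 µM final, 1 µCi) then added for 15 min at 37 °C. Cholesteryl [³H]oleate separated by silica TLC and counted by liquid scintillation.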

[5] = system: Cricetinae gen. sp.; experiment: In vivo effect on cholesteryl esters level of cholesterol-fed hamsters at a dose of 50 mg/kg per oral; format: functional; outline: as §1
[6] = system: Cricetinae gen. sp.; experiment: In vivo effect on serum cholesterol level of cholesterol-fed hamsters at a dose of 50 mg/kg per oral; format: functional
[7] = target: T2, Sterol O-acyltransferase 1 (Rattus norvegicus) (UniProt O70536); experiment: In vitro ability of compound to inhibit Acyl coenzyme A:cholesterol acyltransferase 1 using rat liver microsomal assay; settings: concentration not given here
T2 sequence (whole entry): T1 sequence (O70536 whole entry)
Outline: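 Rat liver microsomes (12.5 µg protein) in 0.1 M potassium phosphate with 2 mM DTT, pH 7.4, and 90 µM fatty-acid-free BSA. Compound added from DMSO stock and preincubated 15 min at 37 °C. [³H]oleoyl-CoA (10 µM final, 1 µCi) then added for 15 min at 37 °C. Cholesteryl [³H]oleate separated by silica TLC and counted by liquid scintillation.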

[8] = system: Cricetinae gen. sp.; experiment: In vivo effect on serum cholesterol level of cholesterol-fed hamsters at a dose of 100(mpk); format: functional
[9] = system: Cricetinae gen. sp.; experiment: In vivo effect on cholesteryl esters in cholesterol-fed hamsters at a dose of 100(mpk); format: functional; outline: as §1

IC50 [4] [µM] | SMILES | Change [5] [%] | Change [6] [%] | also measured
1.6 | COc1ccc(CC(NC(=O)C(c2ccccc2)c2ccccc2)c2ccccc2)cc1 (configuration not stated) | -65 | -14 | 
0.8 | O=C(NC(Cc1ccc(O)cc1)c1ccccc1)C(c1ccccc1)c1ccccc1 (configuration not stated) | 0 | 0 | 
1.8 | O=C(NC(Cc1ccncc1)c1ccccc1)C(c1ccccc1)c1ccccc1 (configuration not stated) | -52 | -10 | 
> 10 | O=C(O)c1ccc(CC(NC(=O)C(c2ccccc2)c2ccccc2)c2ccccc2)cc1 (configuration not stated) |  |  | 
1 | O=C(NC(Cc1ccccc1)c1ccc(O)cc1)C(c1ccccc1)c1ccccc1 (configuration not stated) | -69 | -14 | 
> 10 | COC(=O)c1ccc(CC(NC(=O)C(c2ccccc2)c2ccccc2)c2ccccc2)cc1 (configuration not stated) |  |  | 
> 10 | O=C(NC(Cc1ncc[nH]1)c1ccccc1)C(c1ccccc1)c1ccccc1 (configuration not stated) |  |  | 
> 10 | C[Si](C)(C)CCOCn1ccnc1C(Cc1ccccc1)NC(=O)C(c1ccccc1)c1ccccc1 (configuration not stated) |  |  | 
0.35 | CC(=O)Nc1ccc(CC(NC(=O)C(c2ccccc2)c2ccccc2)c2ccccc2)cc1 (configuration not stated) | 0 | -12 | 
4 | O=C(NC(Cc1ccccc1)c1cccnc1)C(c1ccccc1)c1ccccc1 (configuration not stated) | 0 | -9 | 
5 | CCCCCCCn1ccnc1CC(NC(=O)C(c1ccccc1)c1ccccc1)c1ccccc1 (configuration not stated) | 0 | 0 | 
0.36 | CS(=O)(=O)Nc1ccc(CC(NC(=O)C(c2ccccc2)c2ccccc2)c2ccccc2)cc1 (configuration not stated) | -32 | -17 | 
> 10 | COc1ccc(CC(NC(=O)C(c2ccccc2)c2ccccc2)c2ccc(OC)cc2)cc1 (configuration not stated) | -32 | 0 | 

Second part, the compound before the results:

SMILES | IC50 [4] [µM] | Change [5] [%] | Change [6] [%] | also measured
CCCCCCCCCCC(C)(C)C(=O)Nc1c(OC)cc(OC)cc1OC [CL-976] |  |  |  | ED50 [1]: 20 mg/kg; Change [2]: -67%; Change [3]: -10%
O=C(NC(Cc1ccccc1)c1cccc(O)c1)C(c1ccccc1)c1ccccc1 (configuration not stated) |  | -19 | -17 | inhibition [7]: 88%
O=C(NC(Cc1ccccc1)c1ccccc1)C(c1ccccc1)c1ccccc1 (configuration not stated) | 0.46 |  |  | Change [2]: -15%; Change [3]: 0%
O=C(NC(Cc1ccccc1)c1ccncc1)C(c1ccccc1)c1ccccc1 (configuration not stated) | 2.3 | -29 | -13 | 
CCCCCCCC/C=C\CCCCCCC(C)(C)C(=O)NC(Cc1ccc(N)cc1)c1ccccc1 (configuration not stated) | 0.36 |  |  | Change [8]: -24%; Change [9]: -54%
Nc1ccc(CC(NC(=O)C(c2ccccc2)c2ccccc2)c2ccccc2)cc1 (single isomer, unassigned; (-)) |  | -81 | 0 | 
O=C(NC(Cc1ccccc1)c1ncc[nH]1)C(c1ccccc1)c1ccccc1 (configuration not stated) | > 10 |  |  | 
COc1ccc(C(Cc2ccccc2)NC(=O)C(c2ccccc2)c2ccccc2)cc1 (configuration not stated) | 1.5 | -69 | -14 | 
Nc1ccc(CC(NC(=O)C(c2ccccc2)c2ccccc2)c2ccccc2)cc1 (racemic) |  |  |  | ED50 [1]: 21 mg/kg; Change [2]: -60%; Change [3]: -13%
COc1ccc(CC(NC(=O)C(c2ccccc2)c2ccccc2)c2ccccc2)cc1OC (configuration not stated) | 0.5 | -26 | -21 | 
Nc1ccc(C(Cc2ccccc2)NC(=O)C(c2ccccc2)c2ccccc2)cc1 (configuration not stated) | 2.8 | -24 | 0 | 
O=C(O)c1ccc(C(Cc2ccccc2)NC(=O)C(c2ccccc2)c2ccccc2)cc1 (configuration not stated) | 10 | 0 | 0 | 
Nc1cccc(CC(NC(=O)C(c2ccccc2)c2ccccc2)c2ccccc2)c1 (configuration not stated) | 5 | -31 | -15 | 
O=C(NC(Cc1ccccc1)c1cc[n+]([O-])cc1)C(c1ccccc1)c1ccccc1 (configuration not stated) | > 10 | -28 | 0 | 
C[Si](C)(C)CCOCn1ccnc1CC(NC(=O)C(c1ccccc1)c1ccccc1)c1ccccc1 (configuration not stated) | 5 | -24 | 0 | 
COc1cccc(C(Cc2ccccc2)NC(=O)C(c2ccccc2)c2ccccc2)c1 (configuration not stated) | 1.5 | 0 | 0 | 
COc1ccc(CC(NC(=O)C(c2ccccc2)c2ccccc2)c2cccc(OC)c2)cc1 (configuration not stated) | 2.4 | 0 | -20 | 
CCCCCCCC/C=C\CCCCCCCC(=O)NC(Cc1ccccc1)c1ccccc1 (configuration not stated) |  |  |  | Change [8]: -4%; Change [9]: -23%
CCCCCCCN(Cc1ccc(CC(C)(C)C)cc1)C(=O)Nc1ccc(F)cc1F [CL-277082] |  |  |  | ED50 [1]: 15 mg/kg; Change [2]: -85%; Change [3]: -29%
COc1ccccc1C(Cc1ccccc1)NC(=O)C(c1ccccc1)c1ccccc1 (configuration not stated) | 1.8 | -51 | 0 | 
CCCCCCCCCC[Si](C)(C)CCC(=O)NC(Cc1ccc(C)cc1)c1ccccc1 (configuration not stated) | 0.3 |  |  | Change [8]: -5%; Change [9]: 0%
O=C(NC(Cn1ccnc1)c1ccccc1)C(c1ccccc1)c1ccccc1 (configuration not stated) | 3.5 | 0 | 0 | 
Nc1ccc(CC(NC(=O)C(c2ccccc2)c2ccccc2)c2ccccc2)cc1 (stereo in doubt; (+)-5) |  | 0 |  | 
O=C(NC(Cc1ccc(O)cc1)c1ccc(O)cc1)C(c1ccccc1)c1ccccc1 (configuration not stated) |  | -40 | -20 | inhibition [7]: 97%
